Several values for one entry are separate records, joined by “and”; a condition that tells them apart may be missing. Identical values can stand only once.
Test system: U2OS
Assay: Multiplex assay against U2OS
Format: toxicity, cell-based
Settings: human
Method in brief: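 At seeding, live cells were stained with Hoechst33342, BioTracker Green Microtubule Cytoskeleton Dye, MitoTracker Red and Annexin V Alexa Fluor 680. After compound addition they were imaged on a CQ1 microscope at 37°C and 5% CO2, and CellPathfinder machine-learning gating sorted them into Hoechst high-intensity objects or normal cells, with normal cells further split into healthy, pyknosed or fragmented nuclei and pyknosed cells into mitotic or apoptotic. Tubulin, mitochondrial-mass and membrane-permeability phenotypes are given as per cents of cells with healthy nuclei.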

[1] = 12 h, 1 µM, compound concentration 1 uM
[2] = 12 h, 10 µM, compound concentration 10 uM
[3] = 24 h, 1 µM, compound concentration 1 uM
[4] = 24 h, 10 µM, compound concentration 10 uM
[5] = 48 h, 1 µM, compound concentration 1 uM
[6] = 48 h, 10 µM, compound concentration 10 uM

CCn1cnc2c(-c3ccc(F)c(-c4ccc(S(=O)(=O)CC)cc4OC)c3)cnnc21 [DARIGABAT]
Population Apoptotic (%) [1]: 18.37% and 38.1%
Population Fragmented Nuclei (%) [1]: 2.41% and 2.26%
Population Healthy Nuclei (%) [1]: 84.49% and 81.95%
Population Hoechst High Intensity Objects (%) [1]: 0%
Population Membrane Permeable-Phenotype (%) [1]: 0.95% and 3.67%
Population Mitochondria Different-Phenotype (%) [1]: 0% and 6.42%
Population Mitotic Cells (%) [1]: 81.63% and 61.9%
Population Normal (%) [1]: 100%
Population Pyknosed Nuclei (%) [1]: 13.1% and 15.79%
Population Tubulin-Different-Phenotype (%) [1]: 1.58% and 0.92%
Total Cell Count [1]: 374 and 133
Population Apoptotic (%) [2]: 35.44% and 27.5%
Population Fragmented Nuclei (%) [2]: 2.35% and 3.87%
Population Healthy Nuclei (%) [2]: 74.41% and 70.32%
Population Hoechst High Intensity Objects (%) [2]: 0% and 0.64%
Population Membrane Permeable-Phenotype (%) [2]: 3.95% and 3.67%
Population Mitotic Cells (%) [2]: 64.56% and 72.5%
Population Normal (%) [2]: 100% and 99.36%
Population Pyknosed Nuclei (%) [2]: 25.81%
Total Cell Count [2]: 340 and 156
Population Apoptotic (%) [3]: 28.12% and 48%
Population Fragmented Nuclei (%) [3]: 1.34% and 1.64%
Population Healthy Nuclei (%) [3]: 86.42% and 84.7%
Population Hoechst High Intensity Objects (%) [3]: 0%
Population Membrane Permeable-Phenotype (%) [3]: 0.66% and 4.52%
Population Mitochondria Different-Phenotype (%) [3]: 0% and 1.94%
Population Mitotic Cells (%) [3]: 71.88% and 52%
Population Normal (%) [3]: 100%
Population Pyknosed Nuclei (%) [3]: 12.24% and 13.66%
Population Tubulin-Different-Phenotype (%) [3]: 2.21% and 0%
Total Cell Count [3]: 523 and 183
Population Apoptotic (%) [4]: 49.55% and 36%
Population Fragmented Nuclei (%) [4]: 3.86% and 1.2%
Population Healthy Nuclei (%) [4]: 67.61% and 68.67%
Population Hoechst High Intensity Objects (%) [4]: 0%
Population Membrane Permeable-Phenotype (%) [4]: 3.04% and 5.26%
Population Mitotic Cells (%) [4]: 50.45% and 64%
Population Normal (%) [4]: 100%
Population Pyknosed Nuclei (%) [4]: 28.53% and 30.12%
Population Tubulin-Different-Phenotype (%) [4]: 11.79% and 2.63%
Total Cell Count [4]: 389 and 166
Population Apoptotic (%) [5]: 49.52% and 51.28%
Population Fragmented Nuclei (%) [5]: 5.85% and 2.9%
Population Healthy Nuclei (%) [5]: 81.07% and 82.97%
Population Hoechst High Intensity Objects (%) [5]: 0%
Population Membrane Permeable-Phenotype (%) [5]: 0.61% and 2.62%
Population Mitochondria Different-Phenotype (%) [5]: 0% and 3.49%
Population Mitotic Cells (%) [5]: 50.48% and 48.72%
Population Normal (%) [5]: 100%
Population Pyknosed Nuclei (%) [5]: 13.08% and 14.13%
Population Tubulin-Different-Phenotype (%) [5]: 1.84% and 0.87%
Total Cell Count [5]: 803 and 276
Population Apoptotic (%) [6]: 64.56% and 67.12%
Population Fragmented Nuclei (%) [6]: 3.84% and 5.23%
Population Healthy Nuclei (%) [6]: 52.88% and 47.06%
Population Hoechst High Intensity Objects (%) [6]: 0%
Population Membrane Permeable-Phenotype (%) [6]: 7.25% and 11.11%
Population Mitotic Cells (%) [6]: 35.44% and 32.88%
Population Normal (%) [6]: 100%
Population Pyknosed Nuclei (%) [6]: 43.29% and 47.71%
Population Tubulin-Different-Phenotype (%) [6]: 24.87% and 11.11%
Total Cell Count [6]: 365 and 153

COc1ccc(Cl)cc1[C@]1(F)C(=O)Nc2cc(C(F)(F)F)ccc21 [FLINDOKALNER]
Population Apoptotic (%) [1]: 40.48% and 33.33%
Population Fragmented Nuclei (%) [1]: 1.33% and 3.73%
Population Healthy Nuclei (%) [1]: 87.53% and 81.37%
Population Hoechst High Intensity Objects (%) [1]: 0%
Population Membrane Permeable-Phenotype (%) [1]: 1.21% and 0.76%
Population Mitochondria Different-Phenotype (%) [1]: 0.3% and 7.63%
Population Mitotic Cells (%) [1]: 59.52% and 66.67%
Population Normal (%) [1]: 100%
Population Pyknosed Nuclei (%) [1]: 11.14% and 14.91%
Population Tubulin-Different-Phenotype (%) [1]: 0.61% and 0.76%
Total Cell Count [1]: 377 and 161
Population Apoptotic (%) [2]: 21.43% and 29.17%
Population Fragmented Nuclei (%) [2]: 2.21% and 3.35%
Population Healthy Nuclei (%) [2]: 86.19% and 83.24%
Population Hoechst High Intensity Objects (%) [2]: 0%
Population Membrane Permeable-Phenotype (%) [2]: 0.64% and 5.37%
Population Mitochondria Different-Phenotype (%) [2]: 0% and 12.08%
Population Mitotic Cells (%) [2]: 78.57% and 70.83%
Population Normal (%) [2]: 100%
Population Pyknosed Nuclei (%) [2]: 11.6% and 13.41%
Population Tubulin-Different-Phenotype (%) [2]: 1.6% and 1.34%
Total Cell Count [2]: 362 and 179
Population Apoptotic (%) [3]: 41.67% and 37.93%
Population Fragmented Nuclei (%) [3]: 1.57% and 1.48%
Population Healthy Nuclei (%) [3]: 88.98% and 84.24%
Population Hoechst High Intensity Objects (%) [3]: 0%
Population Membrane Permeable-Phenotype (%) [3]: 0.22% and 2.34%
Population Mitochondria Different-Phenotype (%) [3]: 0.22% and 5.26%
Population Mitotic Cells (%) [3]: 58.33% and 62.07%
Population Normal (%) [3]: 100%
Population Pyknosed Nuclei (%) [3]: 9.45% and 14.29%
Population Tubulin-Different-Phenotype (%) [3]: 0.88% and 0.58%
Total Cell Count [3]: 508 and 203
Population Apoptotic (%) [4]: 29.63% and 42.11%
Population Fragmented Nuclei (%) [4]: 1.38% and 4.65%
Population Healthy Nuclei (%) [4]: 88.02% and 77.67%
Population Hoechst High Intensity Objects (%) [4]: 0%
Population Membrane Permeable-Phenotype (%) [4]: 1.34% and 7.78%
Population Mitochondria Different-Phenotype (%) [4]: 0% and 8.38%
Population Mitotic Cells (%) [4]: 70.37% and 57.89%
Population Normal (%) [4]: 100%
Population Pyknosed Nuclei (%) [4]: 10.61% and 17.67%
Population Tubulin-Different-Phenotype (%) [4]: 1.34% and 0%
Total Cell Count [4]: 509 and 215
Population Apoptotic (%) [5]: 38.67% and 50%
Population Fragmented Nuclei (%) [5]: 2.32% and 1.61%
Population Healthy Nuclei (%) [5]: 89.42% and 82.32%
Population Hoechst High Intensity Objects (%) [5]: 0%
Population Membrane Permeable-Phenotype (%) [5]: 1.48% and 1.56%
Population Mitochondria Different-Phenotype (%) [5]: 0.12% and 5.08%
Population Mitotic Cells (%) [5]: 61.33% and 50%
Population Normal (%) [5]: 100%
Population Pyknosed Nuclei (%) [5]: 8.27% and 16.08%
Population Tubulin-Different-Phenotype (%) [5]: 0.74% and 0.78%
Total Cell Count [5]: 907 and 311
Population Apoptotic (%) [6]: 34.18% and 46.94%
Population Fragmented Nuclei (%) [6]: 2.33% and 1.38%
Population Healthy Nuclei (%) [6]: 89.31% and 85.12%
Population Hoechst High Intensity Objects (%) [6]: 0%
Population Membrane Permeable-Phenotype (%) [6]: 0.83% and 3.24%
Population Mitochondria Different-Phenotype (%) [6]: 0% and 5.18%
Population Mitotic Cells (%) [6]: 65.82% and 53.06%
Population Normal (%) [6]: 100%
Population Pyknosed Nuclei (%) [6]: 8.36% and 13.5%
Population Tubulin-Different-Phenotype (%) [6]: 1.3% and 0.32%
Total Cell Count [6]: 945 and 363

Cc1ccc(F)cc1C(=O)Nc1ccc(C(=O)N2Cc3cccn3Cc3ccccc32)c(Cl)c1 [LIXIVAPTAN]
Population Apoptotic (%) [1]: 69% and 84%
Population Healthy Nuclei (%) [1]: 55% and 82%
Population Hoechst High Intensity Objects (%) [1]: 3%
Population Membrane Permeable-Phenotype (%) [1]: 9% and 14%
Population Mitochondria Different-Phenotype (%) [1]: 9% and 10%
Population Mitotic Cells (%) [1]: 30% and 15%
Population Normal (%) [1]: 96%
Population Pyknosed Nuclei (%) [1]: 11% and 8%
Population Tubulin-Different-Phenotype (%) [1]: 7% and 11%
Total Cell Count [1]: 230 and 150
Population Apoptotic (%) [2]: 59% and 47%
Population Fragmented Nuclei (%) [2]: 34% and 13%
Population Healthy Nuclei (%) [2]: 49% and 69%
Population Hoechst High Intensity Objects (%) [2]: 5%
Population Membrane Permeable-Phenotype (%) [2]: 79% and 63%
Population Mitochondria Different-Phenotype (%) [2]: 42% and 55%
Population Mitotic Cells (%) [2]: 40% and 52%
Population Normal (%) [2]: 94%
Population Pyknosed Nuclei (%) [2]: 16%
Population Tubulin-Different-Phenotype (%) [2]: 85% and 77%
Total Cell Count [2]: 203 and 119
Population Apoptotic (%) [3]: 86% and 57%
Population Fragmented Nuclei (%) [3]: 26% and 14%
Population Healthy Nuclei (%) [3]: 64% and 81%
Population Hoechst High Intensity Objects (%) [3]: 1% and 4%
Population Membrane Permeable-Phenotype (%) [3]: 9% and 11%
Population Mitochondria Different-Phenotype (%) [3]: 9% and 13%
Population Normal (%) [3]: 98% and 95%
Population Pyknosed Nuclei (%) [3]: 8% and 4%
Population Tubulin-Different-Phenotype (%) [3]: 4% and 7%
Total Cell Count [3]: 257 and 171
Population Apoptotic (%) [4]: 59% and 66%
Population Fragmented Nuclei (%) [4]: 30% and 14%
Population Healthy Nuclei (%) [4]: 50% and 67%
Population Hoechst High Intensity Objects (%) [4]: 4%
Population Membrane Permeable-Phenotype (%) [4]: 65% and 54%
Population Mitochondria Different-Phenotype (%) [4]: 63% and 67%
Population Mitotic Cells (%) [4]: 40% and 33%
Population Normal (%) [4]: 95%
Population Pyknosed Nuclei (%) [4]: 18%
Population Tubulin-Different-Phenotype (%) [4]: 75% and 66%
Total Cell Count [4]: 207 and 119
Population Apoptotic (%) [5]: 87% and 95%
Population Fragmented Nuclei (%) [5]: 24% and 10%
Population Healthy Nuclei (%) [5]: 64% and 79%
Population Hoechst High Intensity Objects (%) [5]: 1% and 3%
Population Membrane Permeable-Phenotype (%) [5]: 9% and 13%
Population Mitochondria Different-Phenotype (%) [5]: 6% and 11%
Population Mitotic Cells (%) [5]: 12% and 5%
Population Normal (%) [5]: 98% and 96%
Population Pyknosed Nuclei (%) [5]: 11% and 10%
Population Tubulin-Different-Phenotype (%) [5]: 5%
Total Cell Count [5]: 378 and 206
Population Apoptotic (%) [6]: 75% and 92%
Population Fragmented Nuclei (%) [6]: 32% and 18%
Population Healthy Nuclei (%) [6]: 37% and 58%
Population Hoechst High Intensity Objects (%) [6]: 5% and 12%
Population Membrane Permeable-Phenotype (%) [6]: 49% and 60%
Population Mitochondria Different-Phenotype (%) [6]: 40% and 52%
Population Normal (%) [6]: 94% and 87%
Population Pyknosed Nuclei (%) [6]: 29% and 23%
Population Tubulin-Different-Phenotype (%) [6]: 44% and 57%
Total Cell Count [6]: 232 and 137

Reference: ChEMBL document CHEMBL5724801, “EUbOPEN Chemogenomics Library - Multiplex” (2024)
